Usually EC50 stands for the concentration needed to bring the measured effect to its halfway point. Broadly, the CC50 is the concentration at which the toxic effect on the cells reaches its halfway point.

The results in this text go back to ChEMBL document CHEMBL4043131, “New prodrugs of two pyrimidine acyclic nucleoside phosphonates: Synthesis and antiviral activity” (Bioorg Med Chem, 2017).

Calls of active or inactive are those of the source. The rule behind the calls is not given here.

Series [1] relates to Human alphaherpesvirus 1. Nature of the series: Antiviral activity against wild type Herpes simplex virus 1 KOS infected in HEL cells assessed as inhibition of virus-induced cytopathic effect. As to conditions: Human alphaherpesvirus 1, KOS. The format is functional, cell-based.
The subject of another series is Human alphaherpesvirus 2. Nature of the series: Antiviral activity against Herpes simplex virus 2 G infected in HEL cells assessed as inhibition of virus-induced cytopathic effect. Format: functional, cell-based. To be noted: Human alphaherpesvirus 2, strain G. The method in brief: (§1)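 Confluent cell monolayers were infected with 100 CCID50 of virus (1 CCID50 = dose infecting 50% of cultures) and incubated with varying compound concentrations. Cytopathicity was scored once complete in untreated infected controls.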

In series [2] the test system is Human alphaherpesvirus 1. Briefly: Antiviral activity against thymidine kinase-deficient ACV-resistant Herpes simplex virus 1 KOS infected in HEL cells assessed as inhibition of virus-induced cytopathic effect. Format: functional, cell-based. As to conditions: Human alphaherpesvirus 1, KOS. (Damage to the host cells serves as the signal in cytopathic effect assays.)

Series [3] deals with Human alphaherpesvirus 3. Nature of the series: Antiviral activity against wild type thymidine kinase expressing Varicella-Zoster virus Oka infected in HEL cells assessed as inhibition of virus-induced plaque formation. Format: functional, cell-based. As to conditions: Human alphaherpesvirus 3, Oka. The method in brief:
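Confluent HEL cultures were inoculated with 20 PFU of VZV and incubated with varying compound concentrations. Plaques were counted once formation was complete in untreated infected controls.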

Series [4] deals with Human alphaherpesvirus 3. Nature of the series: Antiviral activity against wild type thymidine kinase-deficient Varicella-Zoster virus 07-1 infected in HEL cells assessed as inhibition of virus-induced plaque formation. To be noted: Human alphaherpesvirus 3, 07-1, HEL. The format is functional, cell-based. The method, boiled down: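 HEL fibroblast monolayers were infected with 20 PFU of VZV and kept with varying compound concentrations. Plaques were counted once formation was complete in untreated infected controls.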

Series [5] concerns Human betaherpesvirus 5. Briefly: Antiviral activity against Human cytomegalovirus AD169 infected in HEL cells assessed as inhibition of virus-induced cytopathic effect. The format is functional, cell-based. As to conditions: Human betaherpesvirus 5, AD169, HEL. The method, boiled down:
as §1

In series [6] the test system is Human betaherpesvirus 5. Briefly: Antiviral activity against Human cytomegalovirus Davis infected in HEL cells assessed as inhibition of virus-induced cytopathic effect. To be noted: Human betaherpesvirus 5, Davis. The format is functional, cell-based. The method in brief: as §1
A further series has as its system Vaccinia virus. Nature of the series: Antiviral activity against Vaccinia virus Lederle infected in HEL cells assessed as inhibition of virus-induced cytopathic effect. Format: functional, cell-based. To be noted: Orthopoxvirus vaccinia.
The nature of series [7]: Cytotoxicity against HEL cells assessed as alteration of cell morphology by microscopic analysis. Format: cell-based. To be noted: human. The method, boiled down:
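MCC is the lowest compound concentration causing a microscopically detectable alteration of cell morphology.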

The next series has as its system HEL. Briefly: (§2) Cytotoxicity against HEL cells assessed as reduction in cell growth after 3 days by coulter counter method. To be noted: human, hel, 72 h. The format is cell-based. The method, boiled down:
(§3)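 HEL cells were seeded at 5 × 10³ cells/well and grown for 24 h, then given medium containing graded compound concentrations. After 3 days at 37 °C, cells were counted by Coulter counter.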

Series [8] relates to Vesicular stomatitis virus. Briefly: Antiviral activity against Vesicular stomatitis virus infected in HEL cells assessed as inhibition of virus-induced cytopathic effect. The format is functional, cell-based.
In the next series the test system is Coxsackievirus B4. Briefly: Antiviral activity against Coxsackie virus B4 infected in human HeLA cells assessed as inhibition of virus-induced cytopathic effect. Format: functional, cell-based. The method, boiled down:
as §1

Series [9] in a line: Antiviral activity against Respiratory syncytial virus A strain long infected in human HeLA cells assessed as inhibition of virus-induced cytopathic effect. The format is functional, cell-based. The method in brief: as §1
The test system of another series is Human respirovirus 3. Briefly: Antiviral activity against Parainfluenza virus 3 infected in African green monkey Vero cells assessed as inhibition of virus-induced cytopathic effect. The format is functional. The method in brief:
as §1

The test system of series [10] is Mammalian orthoreovirus 1. Briefly: Antiviral activity against Reovirus-1 infected in African green monkey Vero cells assessed as inhibition of virus-induced cytopathic effect. Format: functional. The method in brief: as §1
In a further series the test system is Sindbis virus. Briefly: Antiviral activity against Sindbis virus infected in African green monkey Vero cells assessed as inhibition of virus-induced cytopathic effect. Format: functional. The method in brief: as §1
The test system of the next series is Punta Toro virus. Briefly: Antiviral activity against Punta Toro virus infected in African green monkey Vero cells assessed as inhibition of virus-induced cytopathic effect. The format is functional. The method in brief: as §1
In another series the test system is Feline coronavirus. Briefly: Antiviral activity against Feline coronavirus infected in CRFK cells assessed as inhibition of virus-induced cytopathic effect. The format is functional, cell-based.
The subject of the next series is Influenza A virus. Nature of the series: Antiviral activity against Influenza A virus (H1N1) infected in HEL cells assessed as inhibition of virus-induced cytopathic effect. The format is functional, cell-based.
Another series relates to Influenza A virus H3N2. Briefly: Antiviral activity against Influenza A virus H3N2 infected in HEL cells assessed as inhibition of virus-induced cytopathic effect. Format: functional, cell-based.
The test system of the next series is Influenza B virus. Nature of the series: Antiviral activity against influenza B virus infected in HEL cells assessed as inhibition of virus-induced cytopathic effect. The format is functional, cell-based.
A short description of series [11]: as §2. The format is cell-based. As to conditions: human, HEL cells. The method, boiled down: as §3
The nature of series [12]: Selectivity index, ratio of CC50 for HEL cells to EC50 for Human cytomegalovirus AD169 infected in HEL cells. Format: toxicity, cell-based. As to conditions: read-out: Ratio CC50/EC50.
Series [13] in a line: Selectivity index, ratio of CC50 for HEL cells to EC50 for wild type Herpes simplex virus 1 KOS infected in HEL cells. Format: toxicity, cell-based. As to conditions: human, read-out: Ratio CC50/EC50. The method, boiled down:
(§4)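 EC50 is the concentration halving cytopathicity in HEL cells infected with 100 CCID50 HSV. […] Cells were counted by Coulter counter, and CC50 was read from plots of cell number (% of untreated) versus concentration. SI = CC50/EC50.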

A short description of series [14]: Selectivity index, ratio of CC50 for HEL cells to EC50 for Herpes simplex virus 2 G infected in HEL cells. The format is toxicity, cell-based. As to conditions: human, read-out: Ratio CC50/EC50. The method in brief:
as §4

Series [15] is described as follows: Selectivity index, ratio of CC50 for HEL cells to EC50 for thymidine kinase-deficient ACV-resistant Herpes simplex virus 1 KOS infected in HEL cells. The format is toxicity, cell-based. As to conditions: human, read-out: Ratio CC50/EC50. The method in brief: as §4
Series [16] is described as follows: Selectivity index, ratio of CC50 for HEL cells to EC50 for wild type thymidine kinase expressing Varicella-Zoster virus Oka infected in HEL cells. The format is toxicity, cell-based. To be noted: human, read-out: Ratio CC50/EC50.
Series [17] is described as follows: Selectivity index, ratio of CC50 for HEL cells to EC50 for wild type thymidine kinase-deficient Varicella-Zoster virus 07-1 infected in HEL cells. Format: toxicity, cell-based. To be noted: human, read-out: Ratio CC50/EC50.
Series [18] in a line: Selectivity index, ratio of CC50 for HEL cells to EC50 for Human cytomegalovirus Davis infected in HEL cells. Format: toxicity, cell-based. As to conditions: read-out: Ratio CC50/EC50.

With `CCOC(=O)[C@H](Cc1ccccc1)NP(=O)(COCCn1cnc(N)nc1=O)N[C@@H](Cc1ccccc1)C(=O)OCC`, the EC50 in the series with Human alphaherpesvirus 1 [1] is 32.5 µM; in the series on Human alphaherpesvirus 2, 39.5 µM; with Human alphaherpesvirus 1 [2], 42 µM; with Human alphaherpesvirus 3 [3], 29.4 µM; with Human alphaherpesvirus 3 [4], 26.8 µM; with Human betaherpesvirus 5 [5], 15.5 µM. The EC50 with Human betaherpesvirus 5 [6] is 7.5 µM; with Vaccinia virus it was above 100 µM. Also, the MCC in [7] is above 100 µM. Besides, in the series on HEL, the CC50 was above 100 µM. Besides, the result (in [8]; in the series with Coxsackievirus B4; in series [9]; in the series with Human respirovirus 3; in series [10]; in the series with Sindbis virus) was inactive. Moreover, the outcome with Punta Toro virus, in the series with Feline coronavirus, in the series with Influenza A virus, in the series with Influenza A virus H3N2 and with Influenza B virus was inactive.
`CC(C)OC(=O)OCOP(=O)(COCCOc1cc(N)nc(N)n1)OCOC(=O)OC(C)C`: the EC50 in the series with Human alphaherpesvirus 2 was 1.01 µM; with Human alphaherpesvirus 3 [3], 0.32 µM; in the series on Human alphaherpesvirus 3 [4], 0.29 µM; in the series on Human betaherpesvirus 5 [5] it was 90.1 µM; in the series on Human betaherpesvirus 5 [6], 86.3 µM. Moreover, in [7], the MCC is above 202 µM. The CC50 at 72 h in series [11] worked out at 15.1 µM. For the same molecule, the outcome (in the series with Coxsackievirus B4; in series [9]; in the series with Human respirovirus 3; in series [10]; in the series on Sindbis virus; in the series with Punta Toro virus) was inactive. The outcome in the series on Feline coronavirus was inactive.
Regarding `CCOC(=O)[C@H](C)NP(=O)(COCCOc1cc(N)nc(N)n1)N[C@@H](C)C(=O)OCC`, the EC50 was 3.9 µM in the series on Human alphaherpesvirus 1 [1]; 3.46 µM in the series with Human alphaherpesvirus 2; 6.3 µM with Human alphaherpesvirus 1 [2]; 0.56 µM in the series on Human alphaherpesvirus 3 [3]; 1.69 µM in the series on Human alphaherpesvirus 3 [4]; 28.4 µM with Human betaherpesvirus 5 [5]. Also, the values for the EC50 in the series on Human betaherpesvirus 5 [6] and with Vaccinia virus were 17 µM and 157 µM, respectively. Besides, the CC50 in the series with HEL came to 25.9 µM. Also, the result (in series [8]; in the series with Coxsackievirus B4; in series [9]; in the series on Human respirovirus 3; in series [10]; with Sindbis virus) was inactive. Moreover, the result in the series with Punta Toro virus, in the series on Feline coronavirus, in the series on Influenza A virus, in the series on Influenza A virus H3N2 and with Influenza B virus was inactive. Further, the selectivity ratio in series [12] was at most 1; in [13] it was 4 to 15; in [14], 4 to 15; in series [15], 4 to 15; in series [16], 15 to 52; in series [17] it was 15 to 52. In addition, in [18], the selectivity ratio is at most 1.
